Data taken from ChEMBL document CHEMBL2163282, “Discovery and characterization of AZD9272 and AZD6538-Two novel mGluR5 negative allosteric modulators selected for clinical development” (Bioorg Med Chem Lett, 2012).
In brackets after ≈: the same amount, converted by molar mass.

Tests used:
[1] = biological target: T1, Metabotropic glutamate receptor 5 (Homo sapiens, UniProt P41594); experiment: Negative allosteric modulation of human recombinant mGluR5 expressed in HEK293 cells expressing GLAST assessed as inhibition of DHPG-induced intracellular Ca2+ level after 30 mins by FLIPR assay
Target sequence in this assay (P41594 whole entry): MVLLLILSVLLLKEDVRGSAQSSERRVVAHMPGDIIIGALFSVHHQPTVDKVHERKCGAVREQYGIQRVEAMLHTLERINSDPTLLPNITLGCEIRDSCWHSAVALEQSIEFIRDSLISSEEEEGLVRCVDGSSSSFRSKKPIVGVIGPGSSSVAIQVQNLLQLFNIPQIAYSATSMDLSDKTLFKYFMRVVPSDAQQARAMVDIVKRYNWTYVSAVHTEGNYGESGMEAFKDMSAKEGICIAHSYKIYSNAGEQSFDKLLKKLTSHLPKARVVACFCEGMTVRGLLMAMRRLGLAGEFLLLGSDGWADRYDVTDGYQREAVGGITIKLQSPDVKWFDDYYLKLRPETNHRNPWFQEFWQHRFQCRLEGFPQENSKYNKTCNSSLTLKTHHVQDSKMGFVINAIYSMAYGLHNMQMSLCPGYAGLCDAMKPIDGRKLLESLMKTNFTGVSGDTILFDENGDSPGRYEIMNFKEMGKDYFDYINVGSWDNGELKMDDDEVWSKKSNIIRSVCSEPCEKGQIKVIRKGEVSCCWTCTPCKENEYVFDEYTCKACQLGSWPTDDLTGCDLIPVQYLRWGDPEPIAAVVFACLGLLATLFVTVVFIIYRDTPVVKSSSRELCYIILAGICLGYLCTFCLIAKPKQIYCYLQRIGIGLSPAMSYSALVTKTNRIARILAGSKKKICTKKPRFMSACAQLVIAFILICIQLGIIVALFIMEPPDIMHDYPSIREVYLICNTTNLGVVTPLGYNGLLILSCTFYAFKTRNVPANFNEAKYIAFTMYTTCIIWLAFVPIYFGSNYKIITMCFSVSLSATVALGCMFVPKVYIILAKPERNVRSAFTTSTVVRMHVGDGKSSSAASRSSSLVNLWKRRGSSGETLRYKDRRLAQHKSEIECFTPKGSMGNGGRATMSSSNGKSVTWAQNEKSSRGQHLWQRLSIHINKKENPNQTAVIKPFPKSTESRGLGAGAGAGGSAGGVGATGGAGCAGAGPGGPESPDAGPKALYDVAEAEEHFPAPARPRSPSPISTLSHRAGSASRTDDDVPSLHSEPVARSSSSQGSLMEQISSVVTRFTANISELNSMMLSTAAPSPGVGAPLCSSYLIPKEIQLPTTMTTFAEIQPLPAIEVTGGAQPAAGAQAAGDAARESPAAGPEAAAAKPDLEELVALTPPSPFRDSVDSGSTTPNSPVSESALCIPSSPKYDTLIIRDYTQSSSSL

[2] = Equilibrium solubility of the compound […]; type: physicochemical
Summary of the method: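 Solubility was measured by a dried-DMSO rapid-throughput method.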

[3] = Intrinsic clearance in rat liver microsomes; type: ADME, Microsome; details: read-out: CLH
Summary of the method: (§1)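 Intrinsic clearance was determined in human or rat microsomes and expressed per min per mg protein.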

[4] = Intrinsic clearance in human liver microsomes; type: ADME, Microsome; details: read-out: CLH; summary of the method: as §1
[5] = biological target: T1, Metabotropic glutamate receptor 5; experiment: Binding affinity to human mGluR5 expressed in HEK293 cell membranes expressing GLAST after 1 hr by scintillation counter in absence of MPEP
Summary of the method: (§2)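 [3H]AZD9272 equilibrium saturation binding on membranes from human mGluR5-GHEK cells (HEK293 stably expressing glutamate/aspartate transporter), run without MPEP or with 10 or 20 nM MPEP; filtration termination; Kd and Bmax (pmol/mg protein) derived per assay, three separate assays.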
Target sequence in this assay (P41594 whole entry): as above

[6] = biological target: T1, Metabotropic glutamate receptor 5; experiment: Binding affinity to human mGluR5 expressed in HEK293 cell membranes expressing GLAST after 1 hr by scintillation counter in presence of 10 nM MPEP; summary of the method: as §2
Target sequence in this assay (P41594 whole entry): as above

[7] = biological target: T1, Metabotropic glutamate receptor 5; experiment: Binding affinity to human mGluR5 expressed in HEK293 cell membranes expressing GLAST after 1 hr by scintillation counter in presence of 20 nM MPEP; summary of the method: as §2
Target sequence in this assay (P41594 whole entry): as above

[8] = test system: Brain; experiment: Drug uptake in Sprague-Dawley rat brain at 10 and 30 nmol/kg, iv administered as infusion after 5 mins by autoradiographic analysis; type: ADME, organism-based; details: in vivo
Summary of the method: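 Rats were dosed intravenously with [3H]AZD9272 at 10 or 30 nmol/kg. Five minutes later, brains were removed and sectioned sagittally. Radiolabel distribution was assessed by conventional autoradiography.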

[9] = biological target: T1, Metabotropic glutamate receptor 5; experiment: Binding affinity to human mGluR5 expressed in HEK293 cell membranes expressing GLAST by scintillation counting
Target sequence in this assay (P41594 whole entry): as above

[10] = biological target: Metabotropic glutamate receptor 5 (Rattus norvegicus, UniProt P31424); experiment: Binding affinity to mGluR5 in Sprague-Dawley rat striatum after 60 mins by autoradiographic analysis
Metabotropic glutamate receptor 5 (Rattus norvegicus, UniProt P31424), sequence (P31424 whole entry): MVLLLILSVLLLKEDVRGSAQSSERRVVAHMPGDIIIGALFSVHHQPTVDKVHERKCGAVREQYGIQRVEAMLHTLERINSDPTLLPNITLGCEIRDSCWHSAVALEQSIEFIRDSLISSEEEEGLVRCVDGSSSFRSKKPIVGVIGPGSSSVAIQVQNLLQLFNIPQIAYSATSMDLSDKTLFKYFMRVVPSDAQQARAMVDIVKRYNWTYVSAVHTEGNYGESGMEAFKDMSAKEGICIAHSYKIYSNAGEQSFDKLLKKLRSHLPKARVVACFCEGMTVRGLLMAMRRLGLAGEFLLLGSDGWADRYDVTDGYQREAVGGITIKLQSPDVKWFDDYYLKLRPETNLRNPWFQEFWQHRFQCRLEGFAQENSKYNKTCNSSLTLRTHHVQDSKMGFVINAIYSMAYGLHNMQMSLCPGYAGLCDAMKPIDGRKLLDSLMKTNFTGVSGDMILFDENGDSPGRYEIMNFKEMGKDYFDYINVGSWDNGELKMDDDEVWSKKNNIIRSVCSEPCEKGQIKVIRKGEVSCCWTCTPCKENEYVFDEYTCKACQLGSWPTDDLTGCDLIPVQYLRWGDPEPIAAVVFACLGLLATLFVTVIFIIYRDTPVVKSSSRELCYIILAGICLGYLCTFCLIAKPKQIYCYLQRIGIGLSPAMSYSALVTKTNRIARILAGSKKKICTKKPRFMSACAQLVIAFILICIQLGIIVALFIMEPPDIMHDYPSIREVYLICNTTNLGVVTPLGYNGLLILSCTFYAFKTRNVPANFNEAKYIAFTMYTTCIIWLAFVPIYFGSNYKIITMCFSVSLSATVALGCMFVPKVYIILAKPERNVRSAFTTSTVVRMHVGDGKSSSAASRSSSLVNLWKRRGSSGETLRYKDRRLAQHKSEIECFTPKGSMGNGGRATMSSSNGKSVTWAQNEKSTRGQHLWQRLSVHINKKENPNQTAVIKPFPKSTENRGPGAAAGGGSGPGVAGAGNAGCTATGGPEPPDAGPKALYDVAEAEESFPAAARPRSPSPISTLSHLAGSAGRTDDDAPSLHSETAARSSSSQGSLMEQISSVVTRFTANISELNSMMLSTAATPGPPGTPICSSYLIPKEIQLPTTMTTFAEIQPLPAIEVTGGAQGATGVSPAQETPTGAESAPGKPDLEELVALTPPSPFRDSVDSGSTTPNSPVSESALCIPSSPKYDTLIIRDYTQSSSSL

[11] = biological target: T1, Metabotropic glutamate receptor 5; experiment: Binding affinity to human mGluR5 expressed in HEK293 cell membranes expressing GLAST assessed as per mg of protein after 1 hr by scintillation counter
Target sequence in this assay (P41594 21-1212 limits assumed): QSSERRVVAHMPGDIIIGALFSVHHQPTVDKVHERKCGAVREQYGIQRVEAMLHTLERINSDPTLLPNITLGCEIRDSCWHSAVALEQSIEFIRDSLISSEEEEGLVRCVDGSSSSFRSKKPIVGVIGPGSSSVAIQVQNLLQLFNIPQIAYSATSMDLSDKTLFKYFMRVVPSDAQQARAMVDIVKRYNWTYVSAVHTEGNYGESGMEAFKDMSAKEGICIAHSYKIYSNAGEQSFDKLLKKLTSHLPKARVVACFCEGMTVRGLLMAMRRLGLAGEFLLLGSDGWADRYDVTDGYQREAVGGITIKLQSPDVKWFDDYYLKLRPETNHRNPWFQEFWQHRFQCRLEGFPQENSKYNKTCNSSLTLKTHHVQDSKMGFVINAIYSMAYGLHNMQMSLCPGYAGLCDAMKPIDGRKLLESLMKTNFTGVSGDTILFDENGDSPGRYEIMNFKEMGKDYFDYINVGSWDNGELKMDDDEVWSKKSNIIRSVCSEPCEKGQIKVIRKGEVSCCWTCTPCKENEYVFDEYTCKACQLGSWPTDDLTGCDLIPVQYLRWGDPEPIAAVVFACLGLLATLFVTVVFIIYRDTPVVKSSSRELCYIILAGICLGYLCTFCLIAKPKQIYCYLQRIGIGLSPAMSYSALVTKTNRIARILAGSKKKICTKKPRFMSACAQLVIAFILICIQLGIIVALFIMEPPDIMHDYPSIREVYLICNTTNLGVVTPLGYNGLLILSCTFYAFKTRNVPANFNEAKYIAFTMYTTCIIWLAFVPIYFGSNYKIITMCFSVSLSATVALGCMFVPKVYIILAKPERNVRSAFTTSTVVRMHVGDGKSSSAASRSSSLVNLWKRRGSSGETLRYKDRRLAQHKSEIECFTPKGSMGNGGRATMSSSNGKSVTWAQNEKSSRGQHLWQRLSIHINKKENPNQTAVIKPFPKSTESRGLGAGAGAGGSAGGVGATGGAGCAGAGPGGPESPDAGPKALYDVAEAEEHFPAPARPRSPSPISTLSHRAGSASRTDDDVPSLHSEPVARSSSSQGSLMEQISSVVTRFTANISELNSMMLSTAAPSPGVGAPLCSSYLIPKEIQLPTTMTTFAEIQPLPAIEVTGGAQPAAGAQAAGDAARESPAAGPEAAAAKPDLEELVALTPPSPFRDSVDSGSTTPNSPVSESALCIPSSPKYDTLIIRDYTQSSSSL

Structure (SMILES)	IC50 [1] [nM]	further results
N#Cc1cc(F)cc(-c2nc(-c3ccccn3)no2)c1	25	solubility [2]: 78.1 µM (≈ 20.8 µg/mL); microsomal CLint [3]: 29 µL/min/mg; microsomal CLint [4]: 92 µL/min/mg
Fc1cccc(-c2nc(-c3ccccn3)no2)c1	845	
Clc1cc(Cl)cc(-c2nc(-c3ccccn3)no2)c1	142	
[3H]c1c(F)cc(-c2nc(-c3ccc(F)cn3)no2)cc1C#N		Kd [5]: 3.8 nM; Kd [6]: 5.5 nM; Kd [7]: 7.2 nM; Drug uptake [8]: Active; Kd [9]: 2.8 nM; Kd [10]: 9.4 nM
Fc1cc(F)cc(-c2nc(-c3ccccn3)no2)c1	154	
NC(=O)c1ccccc1-c1nc(-c2ccccn2)no1	3300	
Clc1ccc(-c2nc(-c3ccccn3)no2)cc1Cl	> 10000	
COc1cccc(-c2nc(-c3ccccn3)no2)c1	540	
FC(F)(F)Oc1cccc(-c2nc(-c3ccccn3)no2)c1	700	
N#Cc1cc(F)cc(-c2nc(-c3ccccn3)co2)c1	22	
N#Cc1cc(F)cc(-c2nc(-c3ncccn3)no2)c1	1100	
N#Cc1cc(F)cc(-c2nc(-c3cnccn3)no2)c1	4700	
Clc1ccc(-c2nc(-c3ccccn3)no2)cc1	> 10000	
Clc1cccc(-c2nc(-c3ccccn3)no2)c1	116	
N#Cc1cc(F)cc(-c2ccc(-c3ccccn3)o2)c1	61	
Clc1cccc(-c2nc(-c3ccccn3)no2)c1Cl	274	
N#Cc1cc(C#N)cc(-c2nc(-c3ccccn3)no2)c1	176	
FC(F)(F)c1cc(-c2nc(-c3ccccn3)no2)cc(C(F)(F)F)c1	> 10000	
Clc1ccccc1-c1nc(-c2ccccn2)no1	436	
Brc1cccc(-c2nc(-c3ccccn3)no2)c1	118	
N#Cc1cc(F)cc(-c2noc(-c3ccccn3)n2)c1	23	
O=[N+]([O-])c1cccc(-c2nc(-c3ccccn3)no2)c1	236	
Cc1cccc(-c2nc(-c3ccccn3)no2)c1	443	
Clc1ccc(-c2nc(-c3ccccn3)no2)c(Cl)c1	1700	
Cc1cccc(C#Cc2ccccc2)n1		Bmax [11]: 4.4 pmol
